Published values pooled from the literature.
Protocols differ between the studies behind these lines.
Target: Dual specificity tyrosine-phosphorylation-regulated kinase 2 (DYRK2, Homo sapiens, UniProt Q92630)
Effect on: enzyme activity
Action: inhibitor
One construct used (Q92630 1-601): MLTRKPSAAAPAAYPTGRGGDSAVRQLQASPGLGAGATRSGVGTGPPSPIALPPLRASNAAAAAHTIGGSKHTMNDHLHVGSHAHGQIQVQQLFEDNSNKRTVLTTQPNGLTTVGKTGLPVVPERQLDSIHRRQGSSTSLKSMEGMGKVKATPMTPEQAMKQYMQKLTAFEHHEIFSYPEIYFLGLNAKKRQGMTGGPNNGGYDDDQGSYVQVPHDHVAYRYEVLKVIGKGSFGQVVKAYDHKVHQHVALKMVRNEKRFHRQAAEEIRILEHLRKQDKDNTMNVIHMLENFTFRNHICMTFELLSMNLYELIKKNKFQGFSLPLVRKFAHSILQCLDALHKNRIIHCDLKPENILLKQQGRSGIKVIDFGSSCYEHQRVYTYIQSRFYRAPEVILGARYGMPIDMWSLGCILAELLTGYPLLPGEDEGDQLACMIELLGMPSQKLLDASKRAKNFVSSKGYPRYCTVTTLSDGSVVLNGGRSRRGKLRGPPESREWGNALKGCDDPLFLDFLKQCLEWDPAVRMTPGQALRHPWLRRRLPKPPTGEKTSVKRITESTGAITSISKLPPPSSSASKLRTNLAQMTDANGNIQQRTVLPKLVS

N#Cc1cccc(Nc2nc3cc(C(=O)O)ccc3c3cnccc23)c1
remaining activity (radiometric; 1 µM): 11%

COc1cc(Cl)c(C(=O)N[C@@H](CN[C@H]2CC[C@@H](N)CC2)Cc2ccc(C#N)cc2)cc1-c1ccc(CN[C@H](C)c2ccc(C)cc2)o1
remaining activity (1 µM): 98%

O=C(O)c1ccc2c(c1)nc(Nc1ccc3ccccc3c1)c1ccncc12
remaining activity (radiometric; 1 µM): 18%

CC(C)(O)[C@H]1CC[C@H](Nc2ccc3ncc(-c4cccc(C(F)(F)F)c4)n3n2)CC1
remaining activity (1 µM): 59.7%

O=C(O)c1ccc2c(c1)nc(Nc1ccccc1)c1ccncc12
remaining activity (radiometric; 1 µM): 45%

Oc1cccc(-c2nc(N3CCOCC3)c3oc4ncccc4c3n2)c1
remaining activity (10 µM): 83%

Nc1nc(NC2CCCCC2)sc1C(=O)c1ccccc1
remaining activity (10 µM): 39%

COc1cccc(CCNc2nc3cc(C(=O)O)ccc3c3cnccc23)c1
remaining activity (radiometric; 1 µM): 19%

COc1cc(Nc2cnc(C#N)c(O[C@H](C)CN(C)C)n2)ncc1-c1cnn(C)c1
remaining activity (radiometric; 1 µM): 100%

CCN(CC)c1ccc(C2=NNC(=O)CC2C)cc1[N+](=O)[O-] (stereo not drawn)
remaining activity (10 µM): 100%

O=C(Nc1cnn(-c2csc(C(=O)NC3COC3)c2)c1)Nc1ccccc1Cl
remaining activity (5 µM): 88.2%

CC(C)(C)C(=O)c1sc(NC2CCCCC2)nc1N
remaining activity (10 µM): 90%
